Molecules are shown by their SMILES.

Test [1] addresses T1, Translocator protein (Rattus norvegicus, UniProt P16257). Nature of the test: Ability to inhibit [3H]-PK 11195 binding to peripheral-type benzodiazepine receptor(PBR) in rat cerebral cortex homogenate; Not active. Format: tissue-based.
Test [2] deals with T2, Voltage-dependent L-type calcium channel subunit alpha-1C (Rattus norvegicus, UniProt P22002). Briefly: Ability to inhibit [3H]nitrendipine binding to the L-type calcium channel receptor(CCR) in rat heart homogenate. Format: tissue-based. In short, it runs like this: (§1)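 Rat hearts perfused through the aorta with ice-cold saline, then homogenised in 50 mM Na-HEPES pH 7.4, filtered through cheesecloth and washed five times. Incubated 90 min at 0 °C in the dark with 3×10^-10 M [3H]nitrendipine; compounds in 5% DMSO. IC50 by log-probit analysis of six displacer concentrations in triplicate.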

Test [3] has as its target T3, Voltage-gated L-type calcium channel (Rattus norvegicus, UniProt P22002+Q02485+P27732). Nature of the test: (§2) Inhibition of [3H]nitrendipine binding to L-type calcium channel receptor(CCR) in rat cerebral cortex homogenate. The test is classed as tissue-based. In short, it runs like this:
(§3)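 Male Sprague–Dawley rat cortex homogenised in 50 mM Na-HEPES pH 7.4, washed five times, pellet stored at -70 °C. Incubated 90 min at 0 °C in the dark with 3×10^-10 M [3H]nitrendipine; compounds dissolved in 5% DMSO. Filtration, scintillation counting. IC50 by log-probit analysis of six displacer concentrations in triplicate. Ki by Prusoff's equation using Kd 0.25 nM.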

Test [4] is filed under the species Cavia porcellus. Nature of the test: Activity of chronotropic negative potency on guinea pig spontaneously beating right atrium. Format: functional, Cardiac atrium. In short, it runs like this:
(§4)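 Guinea pig atria (300–400 g, either sex) in oxygenated Tyrode at 35 °C, pH 7.4. Right atria beat spontaneously; left atria paced at 1 Hz. Isometric force recorded after 45–60 min stabilisation. Cumulative concentrations 0.1–50 μmol/L in DMSO (bath ≤0.3%). Potency from log concentration–response curves by probit analysis, n = 6–8.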

Test [5] is filed under the species Cavia porcellus. Briefly: Percent decrease of negative inotropic activity on isolated guinea pig left atrium at 5*10e-5 M. Format: functional, Cardiac atrium. In short, it runs like this:
as §4

For test [6], the species on record is Cavia porcellus. Briefly: [Ca2+] antagonistic activity on K+ depolarized guinea pig aortic strips (at 5(10e-5) M). The test is classed as functional, Aorta. In short, it runs like this:
(§5)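 Guinea pig aortic strips under 1 g resting force, equilibrated 1 h in PSS, then contracted with 80 mmol/L KCl. At plateau (~30 min), compounds in DMSO added cumulatively at 0.1–50 μmol/L and relaxation recorded.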

The target in test [7] is T3, Voltage-gated L-type calcium channel. Briefly: Ability to inhibit [3H]nitrendipine binding to the calcium channel receptor(CCR) in rat cerebral cortex homogenate. Format: tissue-based.
In test [8] the target is T1, Translocator protein. Briefly: Ability to inhibit [3H]-PK 11195 binding to peripheral-type benzodiazepine receptor(PBR) in rat cerebral cortex homogenate. The test is classed as tissue-based.
The species named for test [9] is Cavia porcellus. Nature of the test: Percent decrease of negative chronotropic activity on isolated guinea pig spontaneously beating right atrium at 1*10e-4 M. The test is classed as functional, Cardiac atrium.
For test [10], the species on record is Cavia porcellus. Briefly: [Ca2+] antagonistic activity on K+ depolarized guinea pig aortic strips (at 5(10e-5) M). The test is classed as functional, Aorta. In short, it runs like this: as §5
In test [11] the target is T3, Voltage-gated L-type calcium channel. The test is described as §2. Format: tissue-based. In short, it runs like this:
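Male Sprague–Dawley rat cortex homogenised in 50 mM Na-HEPES pH 7.4, washed five times, pellet stored at -70 °C. Incubated 90 min at 0 °C in the dark with 3×10^-10 M [3H]nitrendipine; compounds dissolved in 5% DMSO. Filtration, scintillation counting. IC50 by log-probit analysis of six displacer concentrations in triplicate.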
The source holds these as a separate data set.

The species named for test [12] is Cavia porcellus. Briefly: Activity of inotropic negative potency on stimulated guinea pig left atrium. Format: functional. Conditions: Cardiac atrium, read-out: ED50 (the source's name); call rule not given here. In short, it runs like this: as §4
The species entered for test [13] is Cavia porcellus. Briefly: Percent decrease of negative inotropic activity on isolated guinea pig left atrium at 1*10e-5 M. The test is classed as functional, Cardiac atrium. In short, it runs like this:
as §4

The target in test [14] is T2, Voltage-dependent L-type calcium channel subunit alpha-1C. Nature of the test: Ability to inhibit [3H]nitrendipine binding to the L-type calcium channel receptor(CCR) in rat heart homogenate. The test is classed as tissue-based. In short, it runs like this: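 Rat heart perfused via aorta with ice-cold saline, homogenized in 50 mM Na-HEPES pH 7.4, filtered through cheesecloth, washed five times at 48000g, and stored at -70 °C. Homogenate incubated 90 min at 0 °C in the dark with 3×10^-10 M [3H]nitrendipine; compounds in 5% DMSO. Bound counts taken after filtration. IC50 by log-probit from six concentrations in triplicate.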

Test [15] is filed under the species Cavia porcellus. Briefly: IC50 activity of [Ca2+] antagonistic potency on K+ depolarized guinea pig aortic strips. Format: functional. Conditions: Aorta. In short, it runs like this: as §5
The species entered for test [16] is Cavia porcellus. Briefly: Percent decrease of negative chronotropic activity on isolated guinea pig spontaneously beating right atrium at 1*10e-5 M. Format: functional, Cardiac atrium. In short, it runs like this: as §4
Test [17] is filed under the species Cavia porcellus. Nature of the test: Activity of chronotropic negative potency on guinea pig spontaneously beating right atrium. Format: functional, Cardiac atrium. In short, it runs like this:
as §4

Test [18] addresses T2, Voltage-dependent L-type calcium channel subunit alpha-1C. Nature of the test: Ability to inhibit [3H]nitrendipine binding to the L-type calcium channel receptor(CCR) in rat heart homogenate; Not active. Format: tissue-based. In short, it runs like this: as §1
The species named for test [19] is Cavia porcellus. Nature of the test: [Ca2+] antagonistic activity on K+ depolarized guinea pig aortic strips at 5*10e-5 M. Format: functional, Aorta. In short, it runs like this:
as §5

For test [20], the target named is T3, Voltage-gated L-type calcium channel. Briefly: Ability to inhibit [3H]nitrendipine binding to the calcium channel receptor(CCR) in rat cerebral cortex homogenate; Not active. The test is classed as tissue-based. In short, it runs like this:
as §3

The species named for test [21] is Cavia porcellus. Nature of the test: Activity of inotropic negative potency on stimulated guinea pig left atrium. Format: functional. Conditions: Cardiac atrium, read-out: ED50 (the source's name). In short, it runs like this: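 Isolated left atria from guinea pigs (300–400 g, either sex), Tyrode PSS gassed with 95% O2–5% CO2, 35 °C, pH 7.4, driven at 1 Hz by rectangular pulses; isometric force recorded after 45–60 min stabilization.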

For test [22], the species on record is Cavia porcellus. Nature of the test: Percent decrease of negative chronotropic activity on isolated guinea pig spontaneously beating right atrium at 1*10e-6 M. The test is classed as functional, Cardiac atrium. In short, it runs like this:
as §4

Test [23] is filed under the species Cavia porcellus. Nature of the test: [Ca2+] antagonistic activity on K+ depolarized guinea pig aortic strips at 10e-4 M. The test is classed as functional. Conditions: Aorta.

As usually defined, the IC50 is the concentration needed to halve the response being measured. Regarding `COc1ccc(C2=C(OC(=O)c3cc(OC)c(OC)c(OC)c3)c3cccn3-c3cc(C(F)(F)F)ccc3S2)cc1`, the IC50 result on Translocator protein [1] was “Not Active”.

The term Ki denotes the dissociation constant of the complex between target and ligand, obtained from inhibition or displacement. In general, Inhibition refers to the percentage by which the read-out fell short of the control. With `CC(=O)O[C@@H]1c2ccc(CN(C)C)n2-c2cccc(Cl)c2S[C@@H]1c1ccccc1`, the IC50 in test [2] was found to be 12 nM. Besides, in test [3], the Ki is given as 13 nM. The compound also came in with an ED30 in the test filed under Cavia porcellus [4] of 0.85 µM. Also, the Decrease in the test listed under Cavia porcellus [5] turned out to be 41%. This compound also returned an Inhibition in the test listed under Cavia porcellus [6] of 32%.

As to `CC(=O)O[C@@H]1c2ccc(CN(C)C)n2-c2ccccc2S[C@@H]1c1ccccc1`, the IC50 in test [7] was 5200 nM.

Consider `COc1ccc(C2Sc3ccccc3-n3c(CN(C)C)ccc32)cc1` (stereo unspecified), for which the 50% inhibitory concentration (IC50) at Translocator protein [8] (read-out: IC50) is > 2000 nM; in test [14], 17 nM. Moreover, the Decrease in the test listed under Cavia porcellus [9] was 30%; in the test listed under Cavia porcellus [13] it was 75%. In the test filed under Cavia porcellus [10], this compound displayed an Inhibition of 10%. Moreover, the Ki in [11] was 0.19 nM. In addition, the EC50 in the test filed under Cavia porcellus [12] amounted to 810 nM.

Consider `CCCC(=O)OC1=C(c2ccccc2)Sc2ccccc2-n2cccc21`, for which the IC50 in test [7] stood at 4.88 nM.

Regarding `COc1ccc(C2=C(OC(=O)c3cc(OC)c(OC)c(OC)c3)c3cccn3-c3ccccc3S2)cc1`, the IC50 result on Translocator protein [1] is “Not Active”.

Take `COc1ccc(C2=C(OC(=O)c3cc(OC)c(OC)c(OC)c3)c3cccn3-c3cc(Cl)ccc3S2)cc1`: the IC50 entry on Translocator protein [8] was “Not Active”.

Consider `COc1ccc([C@H]2Sc3ccccc3-n3c(CN(C)C)ccc3[C@H]2OC(C)=O)cc1`, for which the results for the IC50 (in the test filed under Cavia porcellus [15]; in [7]) were 4.45 µM and 136 nM, respectively. Further, the ED30 in the test listed under Cavia porcellus [4] is 1.5 µM. Further, the values for the Decrease in the test listed under Cavia porcellus [5] and in the test listed under Cavia porcellus [16] were 87% and 90%, respectively. Moreover, the Inhibition in the test filed under Cavia porcellus [10] came to 56%. The EC50 in the test listed under Cavia porcellus [12] was found to be 710 nM.

As for `COc1ccc(C2=C(OC(C)=O)c3cccn3-c3cc(Cl)ccc3S2)cc1`, in [7], the IC50 came to 132 nM.

On to `COc1ccc([C@H]2Sc3ccc(Cl)cc3-n3c(CN(C)C)ccc3[C@H]2OC(C)=O)cc1`, for which the IC50 in test [7] is listed as 3.3 nM. In addition, the Ki in [3] was determined as 1.5 nM. The Decrease is listed as 83% in the test filed under Cavia porcellus [5] and 61% in the test filed under Cavia porcellus [16]. In addition, in the test listed under Cavia porcellus [12], the EC50 was determined as 660 nM. The same compound yielded an ED30 in the test filed under Cavia porcellus [17] of 0.88 µM. In addition, in the test listed under Cavia porcellus [6], the Inhibition is given as 40%.

With `CC(=O)OC1=C(c2ccccc2)Sc2ccc(Cl)cc2-n2cccc21`, the results for the IC50 (at Translocator protein [8] (read-out: IC50); in [7]) were 560 nM and 150 nM, respectively.

As for `CC(=O)OC1=C(c2ccccc2)Sc2ccccc2-n2cccc21`, the IC50 in test [2] is 220 nM; in [7], 6 nM.

Take `COc1ccc(C2=C(OC(=O)N(C)C)c3cccn3-c3ccccc3S2)cc1`: the figures for the IC50 in [7] and in [18] were 420 nM and “Not Active”, respectively.

Consider `COc1ccc(C2=C(OC(C)=O)c3cccn3-c3ccccc3S2)cc1`, for which the IC50 worked out at 340 nM in test [2] and 0.13 nM in test [7]. In addition, the Decrease in the test listed under Cavia porcellus [5] came to 86%; in the test listed under Cavia porcellus [16] it was 26%. Further, the EC50 in the test filed under Cavia porcellus [12] turned out to be 310 nM. The Inhibition in the test filed under Cavia porcellus [19] was determined as 27%.

For the compound `COc1ccc(C2=C(OC(C)=O)c3cccn3-c3cc(C(F)(F)F)ccc3S2)cc1`, the figures for the IC50 (in [7]; on Translocator protein [1]) were > 2000 nM and “Not Active”, respectively.

`CCCC(=O)OC1=C(c2ccc(OC)cc2)Sc2ccccc2-n2cccc21`: the values for the IC50 in test [2] and in [7] were 150 nM and 16 nM, respectively.

In the case of `CCCCC(=O)OC1=C(c2ccccc2)Sc2ccccc2-n2cccc21`, in [2], the IC50 came to 610 nM.

As for `CC(=O)OC1=C(c2ccccc2)Sc2ccc(Cl)cc2-n2c(CN(C)C)ccc21`, the IC50 on Translocator protein [8] (read-out: IC50) is > 2000 nM; in test [7], 960 nM.

For `COc1ccc(C2=C(OC(C)=O)c3ccc(CN(C)C)n3-c3cc(Cl)ccc3S2)cc1`, the IC50 on Translocator protein [8] (read-out: IC50) was > 2000 nM.

For `CC(=O)O[C@@H]1c2ccc(CN(C)C)n2-c2cc(C(F)(F)F)ccc2S[C@@H]1c1ccccc1`, the half-inhibitory concentration (IC50) in test [7] amounted to 300 nM.

For `CC(=O)OC1=C(c2ccccc2)Sc2ccccc2-n2c(CN(C)C)ccc21`, at Translocator protein [8] (read-out: IC50), the IC50 was > 2000 nM.

`CC(=O)O[C@@H]1c2ccc(CN(C)C)n2-c2cc(Cl)ccc2S[C@@H]1c1ccccc1`: the IC50 entry is “Not Active” in [18] and 1230 nM in [20].

Usually inhibition stands for the change of the read-out against control, counted positive when it falls. The low end stands for little suppression, the high end for strong suppression. With `COc1ccc([C@@H]2Sc3ccccc3N(CCN(C)C)C(=O)[C@@H]2OC(C)=O)cc1` [DILTIAZEM], the EC50 in the test filed under Cavia porcellus [21] turned out to be 790 nM. Moreover, the values for the Decrease in the test filed under Cavia porcellus [22] and in the test filed under Cavia porcellus [13] were 94% and 78%, respectively. For the same compound, in the test listed under Cavia porcellus [17], the ED30 is 0.07 µM. In addition, 100 µM produced 88% inhibition in the test listed under Cavia porcellus [23].

Values taken from ChEMBL document CHEMBL1129246, “Cardiovascular characterization of pyrrolo[2,1-d][1,5]benzothiazepine derivatives binding selectively to the peripheral-type benzodiazepine receptor (PBR): from dual PBR affinity and calcium antagonist activity to novel and selective calcium entry blockers” (J Med Chem, 1996).
